Assay results reported in ChEMBL document CHEMBL1137753, “Insecticidal heterolignans--tubuline polymerization inhibitors with activity against chewing pests” (Bioorg Med Chem, 2009).
The source made the active and inactive calls. Unless noted, the rule behind the calls is not given here.

What was measured:
[1] = tested on: Phaedon cochleariae; assay: Insecticidal activity against Phaedon cochleariae larvae in disk of Chinese cabbage leaf at 500 g/ha treated as spray; format: functional, organism-based
Summary of the method: (§1)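 This was sprayed on Chinese cabbage leaf disks. Once dry, disks were infested with mustard beetle larvae and mortality was scored after a set time. "+" denotes ≥80% larvae killed; n.a. denotes none killed.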

[2] = tested on: Spodoptera frugiperda; assay: Insecticidal activity against Spodoptera frugiperda larvae in disk of maize leaf at 100 g/ha treated as spray; format: functional, organism-based
Summary of the method: (§2)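 The same acetone/DMF/emulsifier formulation, diluted in emulsifier-containing water, was sprayed onto maize leaf disks. Dried disks were infested with fall armyworm larvae and mortality was assessed after a set time. "+" denotes ≥80% larvae killed; n.a. denotes no larvae killed.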

[3] = tested on: Spodoptera frugiperda; assay: Insecticidal activity against Spodoptera frugiperda larvae in disk of maize leaf at 500 g/ha treated as spray; format: functional, organism-based; summary of the method: as §2
[4] = tested on: Phaedon cochleariae; assay: Insecticidal activity against Phaedon cochleariae larvae in disk of Chinese cabbage leaf treated as spray; format: functional, organism-based
[5] = tested on: Phaedon cochleariae; assay: Insecticidal activity against Phaedon cochleariae larvae in disk of Chinese cabbage leaf at 100 g/ha treated as spray; format: functional, organism-based; summary of the method: as §1
[6] = tested on: Phaedon cochleariae; assay: Insecticidal activity against Phaedon cochleariae larvae in disk of Chinese cabbage leaf at 20 g/ha treated as spray; format: functional, organism-based; summary of the method: as §1
[7] = tested on: Spodoptera frugiperda; assay: Insecticidal activity against Spodoptera frugiperda larvae in disk of maize leaf treated as spray; format: functional, organism-based
[8] = tested on: Sf9; assay: Cytotoxicity against Spodoptera frugiperda Sf9 cells assessed as chromatin condensation at 0.14 ppm after 48 hrs by fluorescence microscopy; format: functional, cell-based
Summary of the method: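 Sf9 cells seeded in 8-well slide chambers the day before, then exposed to compound for 48 h. After two PBS washes, cells were fixed in ice-cold methanol for 10 min on ice, given two short acetone washes, rehydrated in PBS and stained with Dapi (2 µM) for 30 min. Chromatin condensation/fragmentation scored by fluorescence microscopy with a x40 objective.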

SMILES	Activity [2]	Activity [3]	Activity [5]	further results
COc1cc(C2C3=C(COC3=O)Nc3cc4c(cc32)OCO4)ccc1F (configuration not stated)	Active	–	–	Activity [1]: Active
COc1ccc2c(c1OC)OC1=C(C(=O)OC1)C2c1cc(Cl)cc(Cl)c1 (configuration not stated)	–	Active	–	Activity [4]: inactive
O=C1OCC2=C1C(c1cc(F)cc(F)c1)c1cc3c(cc1N2)OCO3 (configuration not stated)	–	–	Active	–
COc1cc(OC)cc(C2C3=C(COC3=O)Nc3cc(OC)c(C)cc32)c1 (configuration not stated)	–	Active	–	Activity [6]: Active
COc1cc(OC)cc(C2C3=C(COC3=O)Nc3cc(SC)ccc32)c1 (configuration not stated)	Active	–	–	Activity [1]: Active
N#CCOc1cccc(C2C3=C(COC3=O)Nc3cc4c(cc32)OCO4)c1 (configuration not stated)	Active	–	–	Activity [1]: Active
COc1cc(C2C3=C(COC3=O)Nc3cc4c(cc32)OCO4)cc2c1OCO2 (configuration not stated)	–	Active	–	–
O=C1OCC2=C1C(c1cccc(OC(F)(F)C(F)F)c1)c1cc3c(cc1N2)OCO3 (configuration not stated)	Active	–	Active	–
COc1ccc2c(c1)OC1=C(C(=O)OC1)C2c1cc(Cl)cc(Cl)c1 (configuration not stated)	–	Active	–	Activity [4]: inactive
O=C1OCC2=C1C(c1cc(Cl)cc(Cl)c1)c1cc3c(cc1N2)OCO3 (configuration not stated)	–	–	Active	–
COc1ccc2c(c1)C(c1cc(OC)c(OC)c(OC)c1)C1=C(COC1=O)N2 (configuration not stated)	–	–	–	Activity [7]: inactive; Activity [6]: Active
O=C1OCC2=C1C(c1cccc(F)c1)c1cc3c(cc1N2)OCO3 (configuration not stated)	–	–	Active	–
O=C1OCC2=C1C(c1cc(C(F)(F)F)cc(Cl)c1F)c1cc3c(cc1N2)OCO3 (configuration not stated)	Active	–	–	Activity [6]: Active
CC(C)Oc1cccc(C2C3=C(COC3=O)Nc3cc4c(cc32)OCO4)c1 (configuration not stated)	–	Active	–	Activity [4]: inactive
CCOc1cccc(C2C3=C(COC3=O)Nc3cc4c(cc32)OCO4)c1 (configuration not stated)	Active	–	Active	–
COc1cc(OC)cc(C2C3=C(COC3=O)Nc3cc4c(cc32)OCCO4)c1 (configuration not stated)	Active	–	–	Activity [1]: Active
Cc1cc(C)cc(C2C3=C(COC3=O)Nc3cc4c(cc32)OCO4)c1 (configuration not stated)	–	–	Active	–
O=C1OCC2=C1C(c1cc(Br)c3c(c1)OCO3)c1cc3c(cc1N2)OCO3 (configuration not stated)	–	Active	Active	–
COc1cc(C2C3=C(COC3=O)Cc3cc4c(cc32)OCO4)cc(OC)c1OC (configuration not stated)	–	–	Active	Activity [7]: inactive
COc1cc(OC)cc(C2C3=C(COC3=O)Nc3c(OC)cc(C)cc32)c1 (configuration not stated)	–	Active	–	Activity [6]: Active
O=C1NCC2=C1C(c1cccc(Cl)c1)c1cc3c(cc1N2)OCO3 (configuration not stated)	Active	–	–	Activity [1]: Active
N#Cc1cccc(C2C3=C(COC3=O)Nc3cc4c(cc32)OCO4)c1 (configuration not stated)	–	Active	–	Activity [4]: inactive
COc1cc(OC)cc(C2C3=C(COC3=O)Nc3cc(OC4CC4)ccc32)c1 (configuration not stated)	Active	–	–	Activity [1]: Active
Cc1cccc(C2C3=C(COC3=O)Nc3cc4c(cc32)OCO4)c1 (configuration not stated)	Active	–	–	Activity [4]: inactive
CC1CC2=C(C(=O)O1)C(c1cccc(Cl)c1)c1cc3c(cc1N2)OCO3 (configuration not stated)	Active	–	Active	–
COc1cc(C2C3=C(COC3=O)Nc3cc4c(cc32)OCO4)cc(SC)c1OC (configuration not stated)	–	–	Active	Activity [7]: inactive
COc1cc(C2C3=C(COC3=O)Nc3cc4c(cc32)OCO4)cc(Br)c1OC (configuration not stated)	–	–	Active	Activity [7]: inactive
COc1cc(C2C3=C(COC3=O)Nc3cc4c(cc32)OCO4)cc(O)c1OC (configuration not stated)	–	–	Active	Activity [7]: inactive

SMILES	Activity [2]	Activity [3]	Activity [5]	further results
CCOc1cc2c(cc1C)C(c1cc(OC)cc(OC)c1)C1=C(COC1=O)N2 (configuration not stated)	–	–	Active	Activity [7]: inactive
COc1cc(OC)cc(C2C3=C(COC3=O)Nc3ccc(OC)cc32)c1 (configuration not stated)	Active	–	–	Activity [6]: Active
O=C1OCC2=C1C(c1cc(Br)cs1)c1cc3c(cc1N2)OCO3 (configuration not stated)	–	Active	–	Activity [4]: inactive
COc1cc(OC)cc(C2C3=C(CC(C)OC3=O)Nc3cc4c(cc32)OCO4)c1 (configuration not stated)	–	Active	–	Activity [1]: Active
CN1OC(C)(C)C2=C(C1=O)C(c1cccc(Cl)c1)c1cc3c(cc1N2)OCO3 (configuration not stated)	–	Active	–	Activity [4]: inactive
COc1cc(C2C3=C(COC3=O)Nc3cc4c(cc32)OC(F)(F)O4)cc(OC)c1OC (configuration not stated)	–	–	Active	Activity [7]: inactive
O=C1OCC2=C1C(c1cncc(-c3ccc(F)cc3)c1)c1cc3c(cc1N2)OCO3 (configuration not stated)	–	Active	Active	–
COc1cc(C2C3=C(COC3=O)Nc3cc4c(cc32)OCO4)cc(OC)c1OC (configuration not stated)	–	–	–	Activity [7]: inactive; Activity [6]: Active
COc1ccc(C2C3=C(COC3=O)Nc3cc4c(cc32)OCO4)cn1 (configuration not stated)	–	Active	–	Activity [1]: Active
COc1cc(C2C3=C(COC3=O)Nc3cc4c(cc32)OCO4)ccc1Cl (configuration not stated)	–	Active	–	Activity [1]: Active
COc1cccc(C2C3=C(O)OCC3=Nc3cc4c(cc32)OCO4)c1 (configuration not stated)	Active	–	–	Activity [4]: inactive
COc1cc(OC)cc(C2C3=C(COC3=O)Nc3c2ccc(C)c3C)c1 (configuration not stated)	Active	–	Active	–
O=C1OCC2=C1C(c1cccc(C(F)(F)F)c1)c1cc3c(cc1N2)OCO3 (configuration not stated)	Active	–	Active	–
O=C1OCC2=C1C(c1cc(F)c(F)c(F)c1)c1cc3c(cc1N2)OCO3 (configuration not stated)	–	Active	–	Activity [4]: inactive
COc1cc(OC)cc(C2C3=C(COC3=O)Nc3cc(OC)cc(OC)c32)c1 (configuration not stated)	–	Active	Active	–
COc1cc(OC)cc(C2C3=C(COC3=O)Nc3cc4c(cc32)OCCCO4)c1 (configuration not stated)	Active	–	–	Activity [1]: Active
COc1cc(OC)cc(C2C3=C(COC3=O)N(C)c3cc(OC)ccc32)c1 (configuration not stated)	Active	–	–	Activity [4]: inactive
COc1cc(OC)cc([C@H]2C3=C(COC3=O)Nc3cc(OC)ccc32)c1	–	–	–	Activity [8]: Active
COc1cc(OC)cc(C2C3=C(CCC3=O)Nc3cc4c(cc32)OCO4)c1 (configuration not stated)	Active	–	–	Activity [1]: Active
O=C1OCC2=C1C(c1cccc(OC(F)(F)F)c1)c1cc3c(cc1N2)OCO3 (configuration not stated)	–	–	Active	–
O=C1OCC2=C1C(c1cncc(Br)c1)c1cc3c(cc1N2)OCO3 (configuration not stated)	Active	–	–	Activity [4]: inactive
O=C1OCC2=C1C(c1cccc(Cl)c1)c1cc3c(cc1N2)OCO3 (configuration not stated)	Active	–	–	Activity [1]: Active
O=C1OCC2=C1C(c1ccc(F)c(Cl)c1)c1cc3c(cc1N2)OCO3 (configuration not stated)	Active	–	–	Activity [4]: inactive
O=C1OCC2=C1C(c1cccc(Br)c1)c1cc3c(cc1N2)OCO3 (configuration not stated)	–	–	Active	–
COc1c(Cl)cc(C2C3=C(COC3=O)Nc3cc4c(cc32)OCO4)cc1Cl (configuration not stated)	Active	–	Active	–
COc1cc(OC)cc(C2C3=C(Nc4cc5c(cc42)OCO5)C(C)OC3=O)c1 (configuration not stated)	–	Active	Active	–
O=C1OCC2=C1C(c1cc(Br)cc(Br)c1)c1cc3c(cc1N2)OCO3 (configuration not stated)	Active	–	–	Activity [4]: inactive
